According to ChEMBL document CHEMBL4613292, “5,6-Dihydroxypyrimidine Scaffold to Target HIV-1 Nucleocapsid Protein” (ACS Med Chem Lett, 2020):
Active and inactive are the calls of the source. The rule behind the calls is not given here.

Key:
[1] = Inhibition of HIV1 Nucleocapsid protein (11 to 55 residues) assessed as reduction in NC-induced cTAR DNA destabilization by measuring intrinsic fluorescence using Alexa488-5'-cTAR-3'-Dabcyl oligonucleotide as substrate at 20 degree C incubated for 15 mins by fluorescence assay; design: species or system Human immunodeficiency virus 1; details: read-out: IC50
Outline: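 Fluorescence NC-inhibition assay following destabilisation of cTAR DNA, the complement of the HIV-1 transactivation response element, dual-labelled with Alexa488 dye and Dabcyl quencher. NC protein at 1 μM, so the lowest measurable IC50 is 0.5 μM.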

[2] = system: Human immunodeficiency virus 1; assay: Antiviral activity against wild-type HIV1 NL4-3 infected in human TZM-bl cells infected with supernatants from virus-infected human MT2 cells treated with compound for 48 to 72 hrs assessed as reduction in viral replication after 2 days by bright Glo-luciferase reporter gene assay based BiCycle assay; type: functional, organism-based; details: Human immunodeficiency virus 1, NL4-3, TZM
Outline: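 Two-round cell assay over the full replication cycle: MT-2 T cells are infected with wild-type reference strain NL4-3 in the first round, and reporter TZM-bl cells are infected in the second round. Values are given as mean ± deviation.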

[3] = Cytotoxicity against human HeLa cells assessed as reduction in cell viability; type: cell-based
[4] = Selectivity index, ratio of CC50 for human HeLa cells assessed as reduction in cell viability to EC50 for wild-type HIV1 NL4-3 infected in human TZM-bl cells infected with supernatants from virus-infected human MT2 cells treated with compound for 48 to 72 hrs assessed as reduction in viral replication after 2 days by bright Glo-luciferase reporter gene assay based BiCycle assay; type: toxicity; details: read-out: Ratio CC50/EC50
Outline: (§1)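 Selectivity index is CC50 from the respective cytotoxicity assay (HeLa or PBMC) divided by EC50 from the two-round MT-2/TZM-bl NL4-3 assay.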

[5] = Cytotoxicity against phytohemagglutinin and interleukin-2-stimulated human PBMC cells assessed as reduction in cell viability measured after 7 days by MTS assay; type: cell-based
[6] = Selectivity index, ratio of CC50 for human PBMC cells stimulated with phytohemagglutinin and interleukin-2 assessed as reduction in cell viability measured after 7 days by MTS assay to EC50 for wild-type HIV1 NL4-3 infected in human TZM-bl cells infected with supernatants from virus-infected human MT2 cells treated with compound for 48 to 72 hrs assessed as reduction in viral replication after 2 days by bright Glo-luciferase reporter gene assay based BiCycle assay; type: toxicity; details: read-out: Ratio CC50/EC50; outline: as §1
[7] = system: Human immunodeficiency virus 1; assay: Antiviral activity against PI-resistant HIV1 11808; type: functional, organism-based; details: Human immunodeficiency virus 1, 11808
[8] = system: Human immunodeficiency virus 1; assay: Antiviral activity against NRTI-resistant HIV1 7401; type: functional, organism-based; details: Human immunodeficiency virus 1, 7401
[9] = system: Human immunodeficiency virus 1; assay: Antiviral activity against NNRTI-resistant HIV1 12231; type: functional, organism-based; details: Human immunodeficiency virus 1, 12231
[10] = system: Human immunodeficiency virus 1; assay: Antiviral activity against INI-resistant HIV1 11845; type: functional, organism-based; details: Human immunodeficiency virus 1, 11845
[11] = system: Human immunodeficiency virus 1; assay: Ratio of IC50 for PI-resistant HIV1 11808 Nucleocapsid protein (11 to 55 residues) using Alexa488-5'-cTAR-3'-Dabcyl oligonucleotide as substrate to IC50 for HIV1 Nucleocapsid protein (11 to 55 residues) assessed as reduction in NC-induced cTAR DNA destabilization by measuring intrinsic fluorescence using Alexa488-5'-cTAR-3'-Dabcyl oligonucleotide as substrate at 20 degree C incubated for 15 mins by fluorescence assay
[12] = system: Human immunodeficiency virus 1; assay: Ratio of IC50 for NRTI-resistant HIV1 7401 Nucleocapsid protein (11 to 55 residues) using Alexa488-5'-cTAR-3'-Dabcyl oligonucleotide as substrate to IC50 for HIV1 Nucleocapsid protein (11 to 55 residues) assessed as reduction in NC-induced cTAR DNA destabilization by measuring intrinsic fluorescence using Alexa488-5'-cTAR-3'-Dabcyl oligonucleotide as substrate at 20 degree C incubated for 15 mins by fluorescence assay
[13] = system: Human immunodeficiency virus 1; assay: Ratio of IC50 for NNRTI-resistant HIV1 12231 Nucleocapsid protein (11 to 55 residues) using Alexa488-5'-cTAR-3'-Dabcyl oligonucleotide as substrate to IC50 for HIV1 Nucleocapsid protein (11 to 55 residues) assessed as reduction in NC-induced cTAR DNA destabilization by measuring intrinsic fluorescence using Alexa488-5'-cTAR-3'-Dabcyl oligonucleotide as substrate at 20 degree C incubated for 15 mins by fluorescence assay
[14] = system: Human immunodeficiency virus 1; assay: Ratio of IC50 for INI-resistant HIV1 11845 Nucleocapsid protein (11 to 55 residues) using Alexa488-5'-cTAR-3'-Dabcyl oligonucleotide as substrate to IC50 for HIV1 Nucleocapsid protein (11 to 55 residues) assessed as reduction in NC-induced cTAR DNA destabilization by measuring intrinsic fluorescence using Alexa488-5'-cTAR-3'-Dabcyl oligonucleotide as substrate at 20 degree C incubated for 15 mins by fluorescence assay
[15] = Half life in mouse plasma at 3 uM by LC-MS/MS analysis; type: ADME, cell-free
[16] = Half life in human plasma at 3 uM by LC-MS/MS analysis; type: ADME, cell-free
[17] = Half life in mouse hepatocytes at 3 uM by LC-MS/MS analysis; type: ADME, cell-based, Hepatocyte
[18] = Half life in human hepatocytes at 3 uM by LC-MS/MS analysis; type: ADME, cell-based, Hepatocyte
[19] = target: Voltage-gated inwardly rectifying potassium channel KCNH2 (Homo sapiens, UniProt Q12809); assay: Displacement of Tracer Red from human ERG measured after 4 hrs by fluorescence polarization assay
Cytochrome P450 1A2 = target: T1, Cytochrome P450 1A2 (Homo sapiens, UniProt P05177); assay: Inhibition of human microsomal CYP1A2 expressed in baculovirus infected insect cells using luciferin-1A2 as substrate preincubated with enzyme-substrate mixture for 30 mins followed by further incubation with NADPH for 30 mins by CYP450 luciferase Glo assay; type: ADME
T1 sequence (P05177 whole entry): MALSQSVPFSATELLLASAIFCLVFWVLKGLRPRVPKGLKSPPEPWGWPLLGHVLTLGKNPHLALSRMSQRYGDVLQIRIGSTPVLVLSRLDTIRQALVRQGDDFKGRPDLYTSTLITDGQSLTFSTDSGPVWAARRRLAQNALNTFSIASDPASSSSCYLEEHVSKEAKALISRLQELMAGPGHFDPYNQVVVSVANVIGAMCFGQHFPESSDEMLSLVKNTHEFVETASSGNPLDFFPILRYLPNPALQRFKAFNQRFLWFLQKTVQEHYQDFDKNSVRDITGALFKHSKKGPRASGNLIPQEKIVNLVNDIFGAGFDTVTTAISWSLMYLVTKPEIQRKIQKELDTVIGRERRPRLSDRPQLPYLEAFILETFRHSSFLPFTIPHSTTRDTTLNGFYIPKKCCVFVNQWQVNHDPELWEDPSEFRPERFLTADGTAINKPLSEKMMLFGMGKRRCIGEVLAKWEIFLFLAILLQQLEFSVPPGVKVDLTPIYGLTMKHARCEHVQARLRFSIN

Cytochrome P450 2D6 = Cytochrome P450 2D6 (Homo sapiens, UniProt P10635); assay: Inhibition of human microsomal CYP2D6 expressed in baculovirus infected insect cells using luciferin-ME as substrate preincubated with enzyme/substrate mixture for 30 mins followed by further incubation with NADPH for 30 mins by CYP450 luciferase Glo assay; type: ADME
Cytochrome P450 3A4 = Cytochrome P450 3A4 (Homo sapiens, UniProt P08684); assay: Inhibition of human microsomal CYP3A4 expressed in baculovirus infected insect cells using luciferin-IPA as substrate preincubated with enzyme/substrate mixture for 30 mins followed by further incubation with NADPH for 30 mins by CYP450 luciferase Glo assay; type: ADME
[20] = Half life in C57BL/6 mouse at 2 mg/kg, iv or 5 mg/kg, po administered as single dose measured up to 24 hrs by LC-MS/MS analysis; type: ADME, organism-based; details: in vivo
[21] = Volume of distribution at steady state in C57BL/6 mouse at 2 mg/kg, iv or 5 mg/kg, po administered as single dose measured up to 24 hrs by LC-MS/MS analysis; type: ADME, organism-based; details: in vivo, read-out: Vdss
[22] = Clearance in C57BL/6 mouse at 2 mg/kg, iv or 5 mg/kg, po administered as single dose measured up to 24 hrs by LC-MS/MS analysis; type: ADME, organism-based; details: in vivo
[23] = Oral bioavailability in C57BL/6 mouse at 5 mg/kg administered as single dose measured up to 24 hrs by LC-MS/MS analysis; type: ADME, organism-based; details: in vivo
Outline: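 C57BL/6 mice were dosed 5 mg/kg orally, with a 2 mg/kg iv reference arm. Plasma was sampled at eight time points up to 24 h.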

[24] = target: Human immunodeficiency virus type 1 integrase (Human immunodeficiency virus 1) (UniProt Q7ZJM1); assay: Inhibition of wild type recombinant HIV1 His6-tagged integrase expressed in Escherichia coli BL21 using 18 nucleotide 3'-biotin labeled DNA acceptor as substrate upto 10 uM preincubated for 1 hr followed by substrate addition and further incubated for 90 mins in presence of recombinant LEDGF/p75 by HTRF assay
Human immunodeficiency virus type 1 integrase (Human immunodeficiency virus 1), sequence (Q7ZJM1 as listed by the source): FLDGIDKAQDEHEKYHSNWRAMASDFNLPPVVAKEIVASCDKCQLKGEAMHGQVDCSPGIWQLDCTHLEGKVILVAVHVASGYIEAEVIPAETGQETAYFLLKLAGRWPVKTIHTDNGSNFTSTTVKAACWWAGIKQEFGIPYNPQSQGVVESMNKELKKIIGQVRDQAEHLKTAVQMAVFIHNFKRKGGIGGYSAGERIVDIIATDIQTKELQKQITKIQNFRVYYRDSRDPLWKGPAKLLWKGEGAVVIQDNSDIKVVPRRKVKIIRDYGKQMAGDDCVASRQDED

Cytochrome P450 3A4, sequence (P08684 whole entry): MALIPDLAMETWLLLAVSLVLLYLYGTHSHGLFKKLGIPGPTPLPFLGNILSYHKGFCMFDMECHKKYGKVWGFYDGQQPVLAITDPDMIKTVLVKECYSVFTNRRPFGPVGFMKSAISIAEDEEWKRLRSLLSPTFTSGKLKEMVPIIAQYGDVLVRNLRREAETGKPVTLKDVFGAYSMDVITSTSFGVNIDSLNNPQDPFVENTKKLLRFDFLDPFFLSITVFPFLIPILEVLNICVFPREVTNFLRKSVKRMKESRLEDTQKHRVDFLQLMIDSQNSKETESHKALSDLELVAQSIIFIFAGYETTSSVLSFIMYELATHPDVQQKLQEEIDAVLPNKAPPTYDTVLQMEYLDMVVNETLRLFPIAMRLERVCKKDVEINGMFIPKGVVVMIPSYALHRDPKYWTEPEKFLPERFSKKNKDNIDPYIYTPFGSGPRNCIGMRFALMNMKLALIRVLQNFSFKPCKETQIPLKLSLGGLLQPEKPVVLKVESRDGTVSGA
Cytochrome P450 2D6, sequence (P10635 whole entry): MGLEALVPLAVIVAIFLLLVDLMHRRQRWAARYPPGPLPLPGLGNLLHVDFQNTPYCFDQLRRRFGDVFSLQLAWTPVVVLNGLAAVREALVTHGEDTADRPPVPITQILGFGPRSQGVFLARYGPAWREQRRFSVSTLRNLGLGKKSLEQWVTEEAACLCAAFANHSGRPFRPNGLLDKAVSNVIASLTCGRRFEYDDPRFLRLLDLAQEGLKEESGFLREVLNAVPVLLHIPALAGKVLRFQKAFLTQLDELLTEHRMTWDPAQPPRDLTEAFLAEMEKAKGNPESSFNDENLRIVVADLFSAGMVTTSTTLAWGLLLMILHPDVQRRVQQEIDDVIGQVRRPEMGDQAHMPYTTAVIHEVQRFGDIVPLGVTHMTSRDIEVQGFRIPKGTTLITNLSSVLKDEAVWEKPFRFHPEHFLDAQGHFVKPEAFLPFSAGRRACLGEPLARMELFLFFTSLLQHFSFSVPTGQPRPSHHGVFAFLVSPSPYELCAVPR
Voltage-gated inwardly rectifying potassium channel KCNH2, sequence (Q12809 whole entry): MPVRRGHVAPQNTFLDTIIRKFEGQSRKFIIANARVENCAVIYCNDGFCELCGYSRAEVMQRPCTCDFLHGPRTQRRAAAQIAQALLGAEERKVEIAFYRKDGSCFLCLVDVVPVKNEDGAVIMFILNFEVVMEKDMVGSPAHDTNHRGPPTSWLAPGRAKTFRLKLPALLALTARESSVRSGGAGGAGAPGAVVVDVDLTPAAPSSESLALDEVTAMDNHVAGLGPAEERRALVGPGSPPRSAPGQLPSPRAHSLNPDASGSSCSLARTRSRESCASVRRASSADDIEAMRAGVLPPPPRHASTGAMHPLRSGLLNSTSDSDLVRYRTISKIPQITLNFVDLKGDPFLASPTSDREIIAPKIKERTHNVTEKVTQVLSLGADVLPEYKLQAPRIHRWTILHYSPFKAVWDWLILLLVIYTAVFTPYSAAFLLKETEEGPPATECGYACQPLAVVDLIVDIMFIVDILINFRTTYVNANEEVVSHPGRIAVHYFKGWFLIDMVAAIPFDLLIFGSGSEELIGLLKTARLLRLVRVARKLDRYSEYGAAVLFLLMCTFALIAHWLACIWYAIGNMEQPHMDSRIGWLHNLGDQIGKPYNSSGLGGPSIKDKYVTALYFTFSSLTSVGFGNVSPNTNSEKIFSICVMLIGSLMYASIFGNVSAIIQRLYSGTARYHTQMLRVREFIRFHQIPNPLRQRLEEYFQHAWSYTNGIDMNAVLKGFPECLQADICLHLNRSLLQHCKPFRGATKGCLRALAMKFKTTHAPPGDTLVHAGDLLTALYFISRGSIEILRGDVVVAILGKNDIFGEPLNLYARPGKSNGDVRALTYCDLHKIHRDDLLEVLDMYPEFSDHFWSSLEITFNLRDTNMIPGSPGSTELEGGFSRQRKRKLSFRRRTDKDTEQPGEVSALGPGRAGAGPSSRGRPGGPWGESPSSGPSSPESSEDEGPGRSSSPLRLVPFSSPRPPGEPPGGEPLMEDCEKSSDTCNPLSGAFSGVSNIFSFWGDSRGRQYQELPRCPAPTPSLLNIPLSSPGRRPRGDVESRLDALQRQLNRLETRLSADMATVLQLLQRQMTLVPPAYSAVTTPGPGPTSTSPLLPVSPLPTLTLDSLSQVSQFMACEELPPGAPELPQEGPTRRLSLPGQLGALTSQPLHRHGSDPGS

SMILES	IC50 [1]	EC50 [2]	CC50 [3]	selectivity ratio [4]	CC50 at 168 h [5]	selectivity ratio at 7 days [6]	EC50 [7]	EC50 [8]	EC50 [9]	EC50 [10]	Ratio IC50 [11]	Ratio IC50 [12]	Ratio IC50 [13]	Ratio IC50 [14]	half-life at 3 µM [15]	half-life at 3 µM [17]	half-life at 3 µM [18]	IC50 [19]	IC50 (Cytochrome P450 1A2)	IC50 (Cytochrome P450 2D6)	other results
C[C@@H](NC(=O)c1nc(-c2cc(Cl)ccn2)nc(O)c1O)C1CCCCC1	2 µM	0.1 µM	3 µM	30	2.5 µM	25	0.02 µM	0.01 µM	0.08 µM	0.07 µM	0.2	0.1	0.8	0.7	> 6 h	1.7 h	> 4 h	> 30 µM	> 30 µM	> 30 µM	half-life at 3 µM [16]: > 6 h; IC50 (Cytochrome P450 3A4): > 30 µM; half-life [20]: 3.1 h; Vd [21]: 1.2 L/kg; clearance [22]: 37.1 mL/min/kg; bioavailability [23]: 40%
COc1ccnc(-c2nc(O)c(O)c(C(=O)N[C@H](C)C3CCCCC3)n2)c1	22 µM	0.04 µM	3 µM	75	2.7 µM	75	0.056 µM	0.031 µM	0.11 µM	0.09 µM	1.4	0.8	2.8	2.3	> 24 h	1.9 h	> 4 h	> 30 µM	> 30 µM	> 30 µM	half-life at 3 µM [16]: > 6 h; IC50 (Cytochrome P450 3A4): > 30 µM; half-life [20]: 1.4 h; Vd [21]: 0.8 L/kg; clearance [22]: 33.1 mL/min/kg; bioavailability [23]: 25%; inhibition [24]: inactive
C[C@@H](NC(=O)c1nc(-c2nccc3ccccc23)nc(O)c1O)C1CCCCC1	4 µM	0.1 µM	2.1 µM	21	5 µM	50	0.16 µM	0.13 µM	0.21 µM	0.09 µM	1.6	1.3	2	0.9	3.7 h	1.7 h	2.6 h	> 30 µM	> 30 µM	> 30 µM	IC50 (Cytochrome P450 3A4): > 30 µM; half-life [20]: 1.1 h; Vd [21]: 0.8 L/kg; clearance [22]: 30.2 mL/min/kg; bioavailability [23]: 26%; inhibition [24]: inactive
